assay: Restrictive medium S. cerevisiae growth inhibition, OD615, pilot screen of yeast lifespan reduction project, restrictive growth control (AID 706); settings: OD615, 48 h, at 10 µM, stronger effect = higher value;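 active means growth inhibition above a set limit, 3 SD over mean compound inhibition, in both replicates (cut at about 43% in these data); inconclusive means above the limit in only one replicate; inactive means at or below the limit in both replicates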;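 further: modified DeaD lifespan yeast strain shifted to restrictive glucose medium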
In short: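 Material: engineered S. cerevisiae DeaD strain / Medium: glucose-based CSMM-D restrictive medium / Compound: single dose of 10 µM compound final, 0.25% DMSO / Timing: 4 h pre-incubation, 48 h exposure at 30 °C / Technique: OD615 absorbance reading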

Growth inhibition, inactive:
O=C(NCCCN1CCCC1=O)c1ccc2c(c1)ncn2C1CCCCC1 2.91%, CC(CCc1ccccc1)NC(=O)CSc1nnnn1C (stereo not given) -18.6%, Cc1cccc(-c2nnc(-c3ccccc3)o2)c1 -3.2%, COc1ccc2[nH]c(C)c(CCN3C(=O)C4CC=CCC4C3=O)c2c1 (stereo not given) -15.3%, CCc1ccccc1NC(=O)c1cc(-c2cccc(O)c2)on1 -5.59%, O=C(O)[C@H](Cc1ccccc1)N1Cc2ccccc2C1=O -15%, c1cnn(-c2nc(N3CCOCC3)nc(N3CCOCC3)n2)c1 7.23%, O=C(COc1ccc(S(=O)(=O)NC2CCCCC2)cc1)N1CCN(c2ccc(F)cc2)CC1 -0.445%, Fc1ccc(C2CC(c3ccccc3)Nc3ncnn32)cc1 (stereo not given) -3.12%, Cn1c(C(=O)N2CCN(c3ncccn3)CC2)cc2c(=O)n(C)c3ccccc3c21 8.57%, Cc1csc2nc(CNS(=O)(=O)c3ccc4c(c3)OCCO4)cn12 -5.18%, O=C(NC1CCCCC1)c1ccc(S(=O)(=O)N2CCOCC2)cc1 -2.56%, CC(C)CC(NS(=O)(=O)c1ccc2c(c1)oc(=O)n2C)C(=O)N1CC=C(c2ccccc2)CC1 (stereo not given) -14.5%, O=C1CC(N2CCN(C/C=C/c3ccccc3)CC2)C(=O)N1CCc1ccccc1 (stereo not given) -9.45%, CC(=O)C(C)Oc1ccc2c3c(c(=O)oc2c1)CCCC3 (stereo not given) 9.38%, CCOC(=O)c1c(C)n(C)c2ccc(OCC(O)CN3CCCCCC3)cc12 (stereo not given) -3.17%, COCCOC(=O)C1=C(C)NC2=C(C(=O)CC(C)(C)C2)C1c1ccc2c(c1)OCO2 (stereo not given) -4.59%, COc1cc(OC)cc(C(=O)NCC2CCCO2)c1 (stereo not given) 10.1%, O=C(O)c1ccc2c(c1)N(Cc1cccc(F)c1)C(=O)CS2 -0.16%, COc1ccc(S(=O)(=O)Cc2ccc(C(=O)N3CCN(c4cccc(C)c4C)CC3)o2)cc1 -1.19%, CCSc1nc2ccccc2n1S(=O)(=O)c1ccccc1 -20.8%, CN1CCN(Cc2ccc(-c3ccc(Cl)cc3)o2)CC1 -22.6%, CCCn1c2ccccc2c2cc(C(=O)O)ccc21 -6%, Clc1ccccc1-c1ccc(/C=N/n2cnnc2)o1 11.9%, CCOc1ccc(OCC)c(S(=O)(=O)NCc2ccc3c(c2)OCO3)c1 -2.62%, COc1cccc(C2NC(CCSC)(C(=O)O)C3C(=O)N(C(C)C)C(=O)C23)c1O (stereo not given) 8%, O=C(NCCCN1CCc2ccccc2C1)C1CCN(c2nnc(-n3cccc3)s2)CC1 -1.29%, N#Cc1ccc(N2CCN(C(=O)c3cccc(F)c3)CC2)c(F)c1 4.18%, COC(=O)c1sc2nc3c(cc2c1N)COC(C)(C)C3 -7.37%, O=C1CC(c2nc3ccccc3[nH]2)CN1c1ccccc1F (stereo not given) -1.12%, COc1cc2[nH]c(=O)n(CCCC(=O)NCCc3ccccc3)c(=O)c2cc1OC -7.02%, CCOc1ccc(NC(=O)c2ccc(N)cc2)cc1 -14.4%, Cc1cc(Nc2ccc(F)cc2)n2nc(C)nc2n1 4.12%, O=C1Nc2ccccc2C(O)(C(=O)N2CCCCC2)N1c1ccccc1 (stereo not given) -20.2%, CCCCN1C(=O)C(O)(CC(=O)c2ccccc2OC)c2ccccc21 (stereo not given) -5.6%, CCOC(=O)C1=C(C)S/C(=C\N(C)C)C1=O -1.29%, CCC(C)NC(=O)c1ccc(CS(=O)(=O)c2ccc(OC)cc2)o1 (stereo not given) -1.07%, CCCCCSc1nnc2c(n1)OC(C)N(C(C)=O)c1ccccc1-2 (stereo not given) -6.29%, O=C(c1cc(-c2cccc(O)c2)on1)N1CCc2ccccc2C1 -17.6%, N=c1n(-c2ccccc2)c(O)cc(=O)n1-c1ccccc1 1.77%

— PubChem BioAssay
